Assay results collected from several papers.
Compare with care: the assays were run in different laboratories.
Target: Phosphorylase b kinase gamma catalytic chain, skeletal muscle/heart isoform (PHKG1, Homo sapiens, UniProt Q16816)

Structure (SMILES) | assay | conditions | remaining binding [%]
C[C@H]1CCN(c2nccc(-c3cnn4ncccc34)n2)C1 | binding | 1 µM | 100
Cc1c(NC(=O)c2cc(C(N)=O)nc3cc(F)ccc23)c(C(F)(F)F)nn1Cc1ccc(C(C)(C)C)cc1 | cell-free assay, competition with immobilised ligand | 1 µM | 100
CN(c1nccc(-c2cnn3ncccc23)n1)C1CC1 | binding | 1 µM | 100
C=CC(=O)N1CCC(C(=O)NCC(=O)N2CCN(c3nc(-c4cnc(N)nc4C(F)F)nc(N4CCOCC4)n3)CC2)CC1 | binding, competition with immobilised ligand | 1 µM | 100
COc1ccc2cc(OCC3(C(=O)O)CN(C(=O)c4ccc(F)cc4)C3)ccc2c1 | cell-free assay, competition with immobilised ligand | 1 µM | 100
c1cnn2ncc(-c3ccnc(N4CCC45COC5)n3)c2c1 | binding | 1 µM | 85
O=C(NCC1CCOCC1)c1n[nH]cc1NC(=O)c1c(F)cccc1F | binding, competition with immobilised ligand | 1 µM | 100
COc1cnc(Nc2cccc(S(N)(=O)=O)c2)nc1N1CCN(c2ccccc2)CC1 | binding, competition with immobilised ligand | 1 µM | 97
CN(C)c1nccc(-c2cnc3ncccn23)n1 | binding | 1 µM | 100
O=C(NCCCN1CCOCC1)c1ccc(Nc2nccc(-c3cc4ccccc4s3)n2)cc1 | binding, competition with immobilised ligand | 1 µM | 49
COc1ccnn2ncc(-c3ccnc(N(C)C)n3)c12 | binding | 1 µM | 100
O=C(c1ccc(Nc2nccc(-c3cc4ccccc4s3)n2)cc1)N1CCC(N2CCCC2)CC1 | binding, competition with immobilised ligand | 1 µM | 96
O=C(N[C@H]1CCCCC/C=C\C2C[C@@]2(C(=O)O)NC(=O)[C@@H]2C[C@@H](Oc3ccncc3)CN2C1=O)OC1CCCC1 (stereo partly shown) | binding, competition with immobilised ligand | 1 µM | 88
Cc1cnc(Nc2ccc(C(=O)N3CCC(N4CCCC4)CC3)cc2)nc1-c1cc2ccccc2s1 | binding, competition with immobilised ligand | 1 µM | 54
CC(=O)c1c(NS(C)(=O)=O)c2cc(-c3ccc(Cl)cc3)c(-c3ccc(Cl)cc3Cl)nc2n(C)c1=O | cell-free assay, competition with immobilised ligand | 1 µM | 94
Nc1ncc2c(n1)-c1c([nH]c3ccc(C#CC4CC4)cc13)CCCC2 | binding, competition with immobilised ligand | 1 µM | 93
CCCOc1ccc([C@@H]2[C@@H](C(=O)O)[C@H](c3ccc4c(c3)OCO4)CN2CC(=O)Nc2c(CC)cccc2CC)cc1 | cell-free assay, competition with immobilised ligand | 1 µM | 97
COc1ncc2cc3ccccc3nc2c1C#N | cell-free assay, competition with immobilised ligand | 5 µM | 83
N#CC1(c2ccccn2)CCN(Cc2cc(C(=O)N3CCCC3)c(=O)n3ccccc23)CC1 | cell-free assay, competition with immobilised ligand | 1 µM | 100
CN(C)c1nccc(-c2cnn3ncccc23)n1 | binding | 1 µM | 100
CC(=O)C1=C(C)N(c2cccc(C(F)(F)F)c2)C(=O)N[C@@H]1c1ccc(C#N)nc1 | cell-free assay, competition with immobilised ligand | 1 µM | 100
CN(C)c1ncc(F)c(-c2cnn3ncccc23)n1 | binding | 1 µM | 100
